Measurements from ChEMBL document CHEMBL1139901, “Synthesis of new plant growth regulator: N-(fatty acid) O-aryloxyacetyl ethanolamine” (Bioorg Med Chem Lett, 2007).

Assays:
Triticum aestivum = assay: Stimulation of coleoptiles growth in common wheat after 18 to 20 hrs; assay type: functional; parameters: concentration or dose not given beside the values
Summary of the method: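 Wheat coleoptile tips (5 mm) were soaked in distilled water for 1 h to remove endogenous hormone, then cut into 10 segments. Compound in DMF was dried onto 6-cm filter paper and placed in 0.01 mol/L phosphoric acid–citric acid buffer (pH 5) with 2% sucrose, giving 10 mg/L. Ten segments were cultured at 25 °C in the dark for 18–20 h. Length was compared with untreated segments; two replicates.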

Cucumis sativus = assay: Stimulation of cytyledon expansion in cucumber after 3 days; assay type: functional; parameters: concentration or dose not given beside the values
Summary of the method: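 Soaked cucumber seeds were germinated on 0.7% agar for 3 days in the dark at 26 °C, and cotyledons of similar size were selected. Compound in DMF was dried onto 6-cm filter paper, then distilled water was added to give 10 mg/L. Ten cotyledons were cultured per dish under light (300 Lux, 26 °C). Percent increase was taken over the no-regulator control.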

Brassica napus = assay: Stimulation of hypocotyls elongation in rape after 3 days; assay type: functional; parameters: concentration or dose not given beside the values
Summary of the method: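 Rape seeds were cultured at 25 °C in the dark. Hypocotyl length was measured after 3 days and compared with seeds treated with distilled water; two replicates.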

[1] = Solubility in chloroform; assay type: physicochemical
[2] = Solubility in ethyl acetate solution; assay type: physicochemical
[3] = Solubility in ethanol; assay type: physicochemical

| SMILES | Activity (Triticum aestivum) | Activity (Cucumis sativus) | Activity (Brassica napus) | Solubility [1] | Solubility [2] | Solubility [3] |
| --- | --- | --- | --- | --- | --- | --- |
| CCCCCCCCCCCC(=O)NCCOC(=O)COc1ccc(Cl)cc1 | 16% | 2.9% | 71.8% | – | – | – |
| CCCCCCCCCCCCCCCCCC(=O)NCCOC(=O)COc1ccc(Cl)cc1Cl | 7.5% | 0.7% | 73.8% | 10.22 g | 3.54 g | 1.03 g |
| CCCCCCCCCCCCCC(=O)NCCOC(=O)COc1ccc(Cl)cc1Cl | 8.9% | -0.1% | 68.1% | – | – | – |
| CCCCCCCCCCCC(=O)NCCOC(=O)COc1ccc(Cl)cc1Cl | 17.9% | 4% | 69% | 15.1 g | 11 g | 10.42 g |
| CCCCCCCCCCCC(=O)NCCO | – | – | – | 1.76 g | 0.38 g | 9.14 g |
| CCCCCCCCCCCCCCCCCC(=O)NCCOC(=O)COc1cccc(OC)c1 | 5% | -0.1% | -1.4% | 7.76 g | 2.67 g | 1.99 g |
| CCCCCCCCCCCCCCCCCC(=O)NCCOC(=O)COc1ccccc1C | 0.7% | 5.7% | 57% | 53.97 g | 8.27 g | 3.08 g |
| CCCCCCCCCCCC(=O)NCCOC(=O)COc1ccc(C)cc1 | 4.1% | 5.9% | 54.9% | – | – | – |
| CCCCCCCCCCCCCCCCCC(=O)NCCOC(=O)COc1ccc(Cl)cc1 | 5% | 6.3% | 71.8% | 4.37 g | 1.54 g | 1.88 g |
| CCCCCCCCCCCCCCCCCC(=O)NCCOC(=O)COc1ccc(C)cc1 | 3.3% | 9.8% | 38.7% | – | – | – |
| CCCCCCCCCCCCCCCC(=O)NCCOC(=O)COc1ccc(Cl)cc1Cl | 17% | 3.5% | 67.3% | – | – | – |
| O=C(O)COc1ccc(Cl)cc1Cl [2,4-DICHLOROPHENOXYACETIC ACID] | 28.3% | 0.8% | 65.7% | – | – | – |
| CCCCCCCCCCCCCCCCCC(=O)NCCO [N-(2-HYDROXYETHYL)STEARAMIDE] | 2.1% | 6.2% | 35.3% | 0.16 g | 0.03 g | 0.34 g |
